This is one part of a sample in which hits are shown more often than they occur.
Dynein cargo inh: blocks dynein driven cargo transport along microtubules. AID 1381. 3617.4 mouse cells, GR-EGFP nuclear translocation imaging; test concentration mostly 20 µM; stimulated with dexamethasone, 1 µM; active compounds read low. z-score, hits read low. 220,000 tested, 0.47% active;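 active = plate z-score of nuclear minus cytoplasmic receptor signal below a set negative limit, without overly bright fluorescence or cell loss, cut at about -3.5 in these data, passing the limit was not always enough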;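 also: z-score of nuclear minus cytoplasmic ring GR-EGFP intensity difference per well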
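Buffer or medium: tet-free, stripped-serum medium; Also added: dexamethasone, 1.0 µM final; Technique: high-content fluorescence imaging after fixation; Times: 48 h induction, 1 h compound, 30 min dex at 37 °C; Read-out: per-cell GR-EGFP intensity, nucleus versus surrounding cytoplasmic ring, well-averaged.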
T cruzi repl: T. cruzi replication inhibition; T. cruzi beta-gal in NIH3T3, luminescence, 90 h; inhibition, % (test concentration not listed); 300,000 tested, 1.4% active; AID 1885;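 active = mean inhibition across valid replicates above about 55%, limit read from the data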;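 also: signal also drops with host cell toxicity which is not excluded here; 0% = plate median of DMSO wells and 100% = zero luminescence signal; higher percent means less beta-gal luminescence so fewer parasites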
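compound dosing = single 50 nL compound addition per well in DMSO | material = NIH/3T3 host cells with β-galactosidase reporter T. cruzi | input = 5,000 host fibroblasts per well | timing = ≥90 h infection period, 3 h prior cell attachment | read-out basis = percent inhibition of parasite-derived β-gal signal | detection = GalScreen β-gal luminescence, detergent lysis, 60 min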
CHOP UPR activ: activators of apoptotic arm of unfolded protein response (CHOP); CHO-CHOP luciferase reporter, UPR activation, luminescence; percent of tunicamycin response over DMSO baseline; activation, % at 10 µM; 330,000 tested, 0.34% active; AID 449763;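 active = at 10 µM dose, activation of 40% or more, normalized to positive control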;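 also: 100% = tunicamycin at 10 µg/mL and 0% = DMSO alone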
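System: CHO-CHOP luciferase reporter cell line; amount: 500 cells/well; buffer or medium: F12 medium containing 10% fetal bovine serum; incubation: 6 h compound exposure at 37 °C after overnight seeding; measured by: luciferase luminescence after 10 min with Steady-Glo reagent; evaluation: % reporter activation, DMSO baseline versus tunicamycin full activation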
UPR XBP1 act: activators of adaptive arm of unfolded protein response (XBP1); CHO-XBP1 luciferase reporter, IRE1-XBP1 UPR activation, luminescence; percent of tunicamycin response, DMSO as zero; activation, % at 20 µM; 330,000 tested, 0.33% active;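 active = versus positive control, 20 µM dose yields 30% or more activation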;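 also: 100% = tunicamycin at 10 µg/mL and 0% = DMSO only wells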
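Material: CHO-XBP1 cells stably carrying IRE1-XBP1-driven luciferase reporter / Amount: 1000 cells per well / Compound: 20 µM, 1% DMSO / Times: 6 h treatment, 37 °C / Detection: luciferase luminescence / Measure: % activation of reporter signal versus tunicamycin and DMSO controls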
CHOP inhibitor: blocks CHOP induction under ER stress; CHO-K1 CHOP-promoter luciferase, tunicamycin-induced, 15-18 h; 220,000 tested, 3.8% active; inhibition, % at 10 µM; AID 2732;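 active = compounds that reduced the stress-induced luciferase reporter signal by more than about 70% of percent inhibition, limit read from the data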;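 also: 0% = tunicamycin plus vehicle and 100% = wells without tunicamycin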
Lmaj promast: reduces viability of Leishmania major promastigotes | resazurin fluorescence viability | inhibition, % at 10 µM | 200,000 tested, 9% active | AID 1063; in the data active = inhibition above about 50%;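 also: promastigotes grown with compound for 44 hours at 28 °C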
UPR CHOP confirm: confirmation of apoptotic unfolded protein response (CHOP) activators. activation, % at 10 µM. CHO-CHOP cells, CHOP-luciferase reporter luminescence; percent of tunicamycin response, DMSO as zero. 1,000 tested, 64% active. shares compounds with CHOP UPR activ; in the data active = activation above about 33%;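 also: 0% = DMSO wells and 100% = tunicamycin 10 µg/mL wells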
UPR XBP1 confirm: adaptive UPR (XBP1) activation, confirmed; shares compounds with UPR XBP1 act; CHO-XBP1 IRE1-XBP1 luciferase reporter, luminescence; activation, % at 20 µM; 1,000 tested, 63% active; AID 485299;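 active = reporter signal at least 30% of the positive control's activation in two or more of four replicate wells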;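 also: plate controls were DMSO negative control for no effect and tunicamycin 10 µg/mL positive control for full effect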
* = called active by the depositor; nt = no result shown.

SMILES	Dynein cargo inh	T cruzi repl	CHOP UPR activ	UPR XBP1 act	CHOP inhibitor	Lmaj promast	UPR CHOP confirm	UPR XBP1 confirm
COC(=O)Cn1c(=NC(=O)c2ccc([N+](=O)[O-])s2)sc2cc(Br)ccc21	-0.682	47.6	49.5*	11.4	44.9	99.5*	24.0	nt
CCn1cc(C(=O)NC(=S)Nc2sc3c(c2C(=O)OC)CCCCCC3)cn1	-0.777	6.9	70.6*	60.1*	77.7*	-1.4	35.2*	56.9*
FC(F)Sc1ccc(NC(=S)NCc2ccccc2)cc1	-0.0634	11.0	0.7	-1.7	31.7	19.9	nt	nt
CCOC(=O)c1nn(-c2ccc(OCC)cc2)c2nc(-c3ccco3)c(C#N)c(=O)n12	-1.1	20.9	53.3*	74.7*	42.5	-2.5	28.4	51.9*
Oc1ccc(CN2CCC(Cc3ccccc3)CC2)c2cccnc12	-3.02	50.1	384.6*	39.2*	64.8	100.6*	254.4*	30.7*
Cc1cc(C)c2c(CN3CCN(C/C=C/c4ccccc4)CC3)cc(=O)oc2c1	-0.626	49.0	4.4	-1.6	40.5	13.8	nt	nt
COC(=O)c1ccc(COc2ccccc2/C=C(\C#N)C(=O)Nc2c(C)cccc2C)cc1	-0.921	43.5	127.8*	65.3*	-75.9	98.3*	85.3*	65.0*
O=C(O)c1ccc(N2C(=O)/C(=C/c3ccc(-c4ccc([N+](=O)[O-])cc4)o3)C=C2c2ccccc2)cc1	-1.5	3.7	44.2*	57.0*	12.0	98.8*	20.2	79.8*
CCc1ccc2[nH]c(=O)c(CN(Cc3ccc(F)cc3)C(c3nnnn3CCN3CCOCC3)C(C)C)cc2c1 (stereo unspecified)	-0.00997	18.4	55.0*	38.5*	23.5	-0.9	-2.3	0.1
COc1ccc(CN(C(=O)c2ccc(C)cc2)C2CCS(=O)(=O)C2)cc1 (stereo unspecified)	nt	1.8	1.7	-6.2	nt	nt	nt	nt
COc1cc(C(=O)Oc2ccc3c(c2)OCC3=O)cc(OC)c1OC	0.0203	-10.8	45.7*	43.1*	20.7	-6.8	0.1	16.8
O=C(NCCc1ccc(O)c(O)c1)C1COc2ccccc2O1 (stereo unspecified)	nt	1.6	64.3*	49.5*	nt	nt	9.2	46.2*
Cc1ccc(C)c(NC(=S)c2ccccn2)c1	-0.564	41.3	125.2*	33.2*	-120.6	98.3*	112.0*	12.7
Clc1ccc(-c2ccc(/C=N/Nc3nncc(-c4ccccc4)n3)o2)cc1	-0.153	-22.1	41.8*	75.6*	63.2	-5.5	44.0*	145.3*
Cc1ccc(-c2csc(=S)[nH]2)cc1	0.106	2.7	2.2	5.0	-12.8	25.2	nt	nt
CCOc1cc(/C=N/Nc2cc(C)nc(-n3nc(C)cc3C)n2)ccc1O	-0.756	29.7	86.0*	48.3*	-48.3	nt	63.2*	27.2
COc1ccc(-c2noc(CNC(=O)CCCN3C(=O)[C@H]4CC=CC[C@H]4C3=O)n2)cc1	nt	-0.3	-1.5	-6.7	nt	nt	nt	nt
Cc1coc2c1C(=O)C(=O)c1c-2ccc2c(C)cccc12	-2.09	-20.6	61.9*	12.6	30.3	nt	37.4*	nt
O=C(Nc1ccc(Br)cc1)c1cc(-c2ccncc2)nc2ccccc12	nt	nt	66.9*	122.0*	nt	nt	29.1	105.2*
CN1C(=S)SC(C)(C)C1N(O)C(=O)Nc1ccc(Cl)cc1 (stereo unspecified)	2.72	2.2	0.8	-1.2	8.1	4.2	nt	nt
CC(=O)CSc1ncnc2scc(-c3ccc(F)cc3)c12	-0.0944	-23.9	1.3	13.5	14.2	19.7	nt	nt
Cc1cccc2sc(N(CCCN(C)C)C(=O)c3ccc4ncsc4c3)nc12	nt	38.0	1.7	-0.1	nt	nt	nt	nt
COCCN(C(=O)Nc1ccc(OC)cc1)c1nc2ccccc2s1	nt	10.2	0.8	-1.7	nt	nt	nt	nt
COc1cc(/C=C2/SC(=S)N(Cc3ccccc3)C2=O)ccc1O	nt	-8.4	2.9	3.2	nt	nt	nt	nt
COc1ccc(NC(=O)c2cc(C)cc(C)c2)cc1S(=O)(=O)N1CCCCC1	nt	nt	-1.7	-2.8	nt	nt	nt	nt

Screening data deposited in PubChem by several laboratories.
